According to paper PMC11520665 (Critical Care, 2024):
Numbered stars: 1 amine (or outer) side, 2 acyl side, 3 side chain; on linkers, the order of the positions; unused ones are H or OH. Bridge positions count the residues as written; N and C are the ends. Square brackets hold non-standard residues; d marks the D form. Peptide text beside a SMILES is read from it. * marks the point of attachment. Orn(4R-OH,5R-OCH2CH2NMe3+) = C[N+](C)(C)CCO[C@@H](N[*:3])[C@H](O)C[C@H](N[*:1])C(=O)[*:2]; pTerphenylCO(4''-OnC5H11) = CCCCCOc1ccc(-c2ccc(-c3ccc(C(=O)*)cc3)cc2)cc1; hTyr(3S-OH,4S-OH) = N[C@H](C(=O)O)[C@H](O)[C@@H](O)c1ccc(O)cc1; Pro(3S-OH,4S-Me) = C[C@H]1CN[C@H](C(=O)O)[C@H]1O; Hyp = O=C(O)[C@@H]1C[C@@H](O)CN1

Legend:
[1] = cited from earlier work
[2] = Safety: treatment-emergent adverse events; type: in vivo, patients (adults); settings: safety population
In short: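 Post-hoc pooled data from two randomised, double-blind, double-dummy trials. The safety population was adults in the ICU at randomisation who received ≥1 dose. Dosing was IV test compound weekly (400 mg Day 1, 200 mg Day 8, optional later 200 mg) or IV comparator echinocandin daily (70 mg Day 1, then 50 mg/day). TEAEs ran from dosing to follow-up, coded MedDRA 23.0, graded mild/moderate/severe, and summarised descriptively.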

[3] = ICU at randomisation, n=46 rezafungin, n=67 caspofungin
[4] = ICU at randomisation, number of events per severity

## CCCCCOc1ccc(-c2ccc(-c3ccc(C(=O)N[C@H]4C[C@@H](O)[C@@H](OCC[N+](C)(C)C)NC(=O)[C@@H]5[C@@H](O)[C@@H](C)CN5C(=O)[C@H]([C@@H](C)O)NC(=O)[C@H]([C@H](O)[C@@H](O)c5ccc(O)cc5)NC(=O)[C@@H]5C[C@@H](O)CN5C(=O)[C@H]([C@@H](C)O)NC4=O)cc3)cc2)cc1 [Rezafungin] ({pTerphenylCO(4''-OnC5H11)}-[Orn(4R-OH,5R-OCH2CH2NMe3+)]T[Hyp][hTyr(3S-OH,4S-OH)]T[Pro(3S-OH,4S-Me)]; lactam 1-C)
[1]
  half-life: 120 to 140 h
[2]; [3]
  TEAE: Abdominal abscess, patients: 1 (2.2) n (%)
  TEAE: Abdominal pain, patients: 4 (8.7) n (%)
  TEAE: Acidosis, patients: 1 (2.2) n (%)
  TEAE: Acute kidney injury, patients: 1 (2.2) n (%)
  TEAE: Anaemia, patients: 7 (15.2) n (%)
  TEAE: Atrial fibrillation, patients: 3 (6.5) n (%)
  TEAE: Bradycardia, patients: 1 (2.2) n (%)
  TEAE: Constipation, patients: 2 (4.3) n (%)
  TEAE: Decubitus ulcer, patients: 3 (6.5) n (%)
  TEAE: Deep vein thrombosis, patients: 1 (2.2) n (%)
  TEAE: Diarrhoea, patients: 7 (15.2) n (%)
  TEAE: Dyspnoea, patients: 0 (0) n (%)
  TEAE: Fluid overload, patients: 4 (8.7) n (%)
  TEAE: Hyperkalaemia, patients: 2 (4.3) n (%)
  TEAE: Hypertension, patients: 3 (6.5) n (%)
  TEAE: Hypokalaemia, patients: 4 (8.7) n (%)
  TEAE: Hypotension, patients: 3 (6.5) n (%)
  TEAE: Insomnia, patients: 4 (8.7) n (%)
  TEAE: Multiple organ dysfunction syndrome, patients: 3 (6.5) n (%)
  TEAE: Nausea, patients: 4 (8.7) n (%)
  TEAE: Peripheral oedema, patients: 3 (6.5) n (%)
  TEAE: Pleural effusion, patients: 0 (0) n (%)
  TEAE: Pneumonia, patients: 3 (6.5) n (%)
  TEAE: Pneumothorax, patients: 0 (0) n (%)
  TEAE: Pyrexia, patients: 2 (4.3) n (%)
  TEAE: Respiratory failure, patients: 0 (0) n (%)
  TEAE: Sepsis, patients: 5 (10.9) n (%)
  TEAE: Septic shock, patients: 6 (13.0) n (%)
  TEAE: Vomiting, patients: 7 (15.2) n (%)
  ≥ 1 TEAE: 41 (89.1) n (%)
  ≥ 1 TEAE leading to study/drug discontinuation: 8 (17.4) n (%)
  ≥ 1 serious TEAE: 28 (60.9) n (%)
  ≥ 1 study drug-related TEAE: 4 (8.7) n (%)
  ≥ 1 study drug-related TEAE leading to study/drug discontinuation: 0 (0) n (%)
  ≥ 1 study drug-related serious TEAE: 1 (2.2) n (%)
[2]; [4]
  TEAE: Abdominal abscess, event severity (n): mild/moderate/severe: 0/1/0
  TEAE: Abdominal pain, event severity (n): mild/moderate/severe: 1/2/1
  TEAE: Acidosis, event severity (n): mild/moderate/severe: 1/1/0
  TEAE: Acute kidney injury, event severity (n): mild/moderate/severe: 1/1/0
  TEAE: Anaemia, event severity (n): mild/moderate/severe: 2/4/1
  TEAE: Atrial fibrillation, event severity (n): mild/moderate/severe: 1/2/0
  TEAE: Bradycardia, event severity (n): mild/moderate/severe: 0/1/0
  TEAE: Constipation, event severity (n): mild/moderate/severe: 2/0/0
  TEAE: Decubitus ulcer, event severity (n): mild/moderate/severe: 2/1/0
  TEAE: Deep vein thrombosis, event severity (n): mild/moderate/severe: 1/0/0
  TEAE: Diarrhoea, event severity (n): mild/moderate/severe: 6/1/0
  TEAE: Dyspnoea, event severity (n): mild/moderate/severe: 0/0/0
  TEAE: Fluid overload, event severity (n): mild/moderate/severe: 0/3/1
  TEAE: Hyperkalaemia, event severity (n): mild/moderate/severe: 2/0/0
  TEAE: Hypertension, event severity (n): mild/moderate/severe: 2/1/0
  TEAE: Hypokalaemia, event severity (n): mild/moderate/severe: 3/1/0
  TEAE: Hypotension, event severity (n): mild/moderate/severe: 2/1/0
  TEAE: Insomnia, event severity (n): mild/moderate/severe: 3/1/0
  TEAE: Multiple organ dysfunction syndrome, event severity (n): mild/moderate/severe: 0/0/3
  TEAE: Nausea, event severity (n): mild/moderate/severe: 0/4/0
  TEAE: Peripheral oedema, event severity (n): mild/moderate/severe: 3/0/0
  TEAE: Pleural effusion, event severity (n): mild/moderate/severe: 0/0/0
  TEAE: Pneumonia, event severity (n): mild/moderate/severe: 0/0/3
  TEAE: Pneumothorax, event severity (n): mild/moderate/severe: 0/0/0
  TEAE: Pyrexia, event severity (n): mild/moderate/severe: 1/1/0
  TEAE: Respiratory failure, event severity (n): mild/moderate/severe: 0/0/0
  TEAE: Sepsis, event severity (n): mild/moderate/severe: 3/2/1
  TEAE: Septic shock, event severity (n): mild/moderate/severe: 0/1/5
  TEAE: Vomiting, event severity (n): mild/moderate/severe: 4/4/0
[2]; each event n = 1
  Study drug-related serious TEAEs, events: infusion-related reaction
